The values below come from ChEMBL document CHEMBL4041491, “Imidazo[1,2-a]pyrazin-8-amine core for the design of new adenosine receptor antagonists: Structural exploration to target the A3 and A2A subtypes” (Eur J Med Chem, 2017).

SMILES strings stand for the structures.

For assay [1], the target named is T1, Adenosine receptor A2b (Homo sapiens) (UniProt P29275).
T1 sequence (whole entry): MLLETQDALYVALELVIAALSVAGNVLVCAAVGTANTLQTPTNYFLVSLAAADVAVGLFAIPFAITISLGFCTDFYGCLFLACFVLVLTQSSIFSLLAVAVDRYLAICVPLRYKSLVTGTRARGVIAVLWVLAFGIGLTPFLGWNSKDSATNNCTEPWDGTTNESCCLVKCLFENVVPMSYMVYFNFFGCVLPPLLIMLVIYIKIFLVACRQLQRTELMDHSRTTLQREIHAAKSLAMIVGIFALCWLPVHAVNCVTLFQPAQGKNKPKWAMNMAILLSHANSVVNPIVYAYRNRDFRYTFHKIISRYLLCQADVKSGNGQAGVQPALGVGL
In words: Antagonist activity at human A2B receptor expressed in CHO cells assessed as inhibition of NECA-stimulated cAMP production at 1 uM by [3H]cAMP competition binding based scintillation counting method relative to control. The assay is classed as functional, cell-based. The procedure, abridged:
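Transfected CHO cells (1 × 10^6/assay) in buffered saline pH 7.4 with adenosine deaminase 2 IU/ml and Ro 20-1724, preincubated 10 min at 37 °C. Test compound at 1 μM against 200 nM NECA-stimulated cAMP. TCA stop, ether extraction, cAMP measured by [3H]cAMP competition binding to bovine adrenal binding protein. Result given as percent inhibition.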
(In general: Changes in cAMP serve as a functional read-out for many G protein-coupled receptors.)

The target of assay [2] is T2, Adenosine receptor A3 (Homo sapiens, UniProt P0DMS8). In words: Displacement of [125I]AB-MECA from human adenosine A3 receptor expressed in CHO cell membranes after 120 mins by scintillation counting method. The gist of the method:
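hA3 CHO membranes (50 µg protein) with 0.5 nM [125I]AB-MECA in 50 mM Tris HCl, 10 mM MgCl2, 1 mM EDTA, pH 7.4, 120 min at 4 °C. Six to eight ligand concentrations, or 1 µM for percent inhibition. Nonspecific binding with 1 µM AB-MECA; GF/B filtration. Ki by Cheng–Prusoff, four assays in duplicate, means ± SEM.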
On the technique in general: Displacement assays read how much labelled ligand stays bound in the presence of the test substance.

The target in assay [3] is T3, Adenosine receptor A1 (Homo sapiens) (UniProt P30542).
T3 sequence (whole entry): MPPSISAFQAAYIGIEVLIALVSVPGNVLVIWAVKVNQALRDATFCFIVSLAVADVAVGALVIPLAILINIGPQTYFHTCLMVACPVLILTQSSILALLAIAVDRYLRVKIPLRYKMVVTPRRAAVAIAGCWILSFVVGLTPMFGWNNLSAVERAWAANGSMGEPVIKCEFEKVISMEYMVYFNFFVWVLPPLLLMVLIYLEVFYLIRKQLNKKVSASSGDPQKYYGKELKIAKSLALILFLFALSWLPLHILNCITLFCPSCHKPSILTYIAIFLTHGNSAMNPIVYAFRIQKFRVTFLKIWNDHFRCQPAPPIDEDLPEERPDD
In words: Displacement of [3H]DPCPX from human adenosine A1 receptor expressed in CHO cell membranes at 1 uM after 120 mins by scintillation counting method relative to control. The gist of the method: (§1)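 hA1 CHO membranes (50 µg protein) with 1 nM [3H]DPCPX in 50 mM Tris HCl pH 7.4, 120 min at 25 °C. Six to eight antagonist concentrations, or 1 µM for percent inhibition. Nonspecific binding with 1 µM DPCPX. Ki via Cheng–Prusoff, four assays in duplicate, means ± SEM.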

Assay [4] deals with T4, Adenosine receptor A2a (Homo sapiens, UniProt P29274). In words: Displacement of [3H]ZM241385 from human adenosine A2A receptor expressed in CHO cell membranes at 1 uM after 60 mins by scintillation counting method relative to control. The gist of the method: (§2)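 hA2A CHO membranes (50 µg protein) with 1 nM [3H]ZM241385 in 50 mM Tris HCl, 10 mM MgCl2, pH 7.4, 60 min at 4 °C. Six to eight antagonist concentrations, or 1 µM for percent inhibition. Nonspecific binding with 1 µM ZM241385. Ki via Cheng–Prusoff, four assays in duplicate, means ± SEM.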
T4 sequence (P29274 whole entry): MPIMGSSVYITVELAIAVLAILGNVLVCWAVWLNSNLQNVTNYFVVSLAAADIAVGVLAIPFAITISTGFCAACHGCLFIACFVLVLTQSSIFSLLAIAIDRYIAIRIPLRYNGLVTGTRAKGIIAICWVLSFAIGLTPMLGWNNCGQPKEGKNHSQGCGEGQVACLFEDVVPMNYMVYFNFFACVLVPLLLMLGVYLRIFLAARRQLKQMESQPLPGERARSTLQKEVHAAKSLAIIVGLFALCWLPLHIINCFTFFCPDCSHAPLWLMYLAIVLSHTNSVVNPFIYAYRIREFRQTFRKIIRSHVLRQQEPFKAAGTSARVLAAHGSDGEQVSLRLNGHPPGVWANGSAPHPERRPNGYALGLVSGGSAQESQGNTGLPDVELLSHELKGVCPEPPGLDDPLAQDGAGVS

Another assay has as its target T5, Adenosine receptor A1 (Homo sapiens, UniProt P30542).
T5 sequence (P30542 whole entry): T3 sequence (whole entry)
In words: Displacement of [3H]DPCPX from human adenosine A1 receptor expressed in CHO cell membranes after 120 mins by scintillation counting method. The gist of the method:
as §1

The target of assay [5] is T4, Adenosine receptor A2a. In words: Displacement of [3H]ZM241385 from human adenosine A2A receptor expressed in CHO cell membranes after 60 mins by scintillation counting method. The gist of the method: as §2
The target in assay [6] is T2, Adenosine receptor A3. In words: Displacement of [125I]AB-MECA from human adenosine A3 receptor expressed in CHO cell membranes at 1 uM after 120 mins by scintillation counting method relative to control.
The target of assay [7] is T6, Adenosine receptor A3 (Rattus norvegicus) (UniProt P28647).
T6 sequence (whole entry): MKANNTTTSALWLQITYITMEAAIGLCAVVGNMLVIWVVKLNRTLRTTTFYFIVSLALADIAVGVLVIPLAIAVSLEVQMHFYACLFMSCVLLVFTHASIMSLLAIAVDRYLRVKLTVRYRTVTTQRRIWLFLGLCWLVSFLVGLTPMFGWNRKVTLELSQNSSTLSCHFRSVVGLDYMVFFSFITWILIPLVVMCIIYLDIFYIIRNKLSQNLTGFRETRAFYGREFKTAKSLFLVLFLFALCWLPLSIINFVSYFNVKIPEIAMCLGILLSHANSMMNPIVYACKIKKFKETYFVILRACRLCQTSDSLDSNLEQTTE
As to the kind of experiment: Displacement of [125I]AB-MECA from rat adenosine A3 receptor expressed in HEK293 cell membranes at 1 uM after 120 mins by scintillation counting method relative to control. The procedure, abridged:
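rA3 receptor in HEK293 membranes (10 μg protein), 0.5 nM [125I]AB-MECA, 50 mM Tris–HCl, 10 mM MgCl2, 1 mM EDTA, pH 7.4, 120 min at 25 °C. Nonspecific binding with 1 μM AB-MECA; filtration and scintillation counting. Percent inhibition of specific binding at 1 µM.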

The target of assay [8] is T2, Adenosine receptor A3. As to the kind of experiment: Antagonist activity at human A3 receptor expressed in CHO cells assessed as inhibition of CI-IB-MECA-mediated inhibition of cAMP production by [3H]cAMP competition binding based scintillation counting method. It is filed as cell-based. The gist of the method: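 hA3-transfected CHO cells (1 × 10^6/assay) in buffered saline pH 7.4 with adenosine deaminase and Ro 20-1724, preincubated 10 min at 37 °C. Antagonism of 100 nM Cl-IB-MECA inhibition of 1 µM forskolin-stimulated cAMP. cAMP measured by [3H]cAMP protein-binding assay. IC50 by sigmoid nonlinear regression, four independent experiments in triplicate, means ± SEM.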

T2 sequence (P0DMS8 whole entry, looked up): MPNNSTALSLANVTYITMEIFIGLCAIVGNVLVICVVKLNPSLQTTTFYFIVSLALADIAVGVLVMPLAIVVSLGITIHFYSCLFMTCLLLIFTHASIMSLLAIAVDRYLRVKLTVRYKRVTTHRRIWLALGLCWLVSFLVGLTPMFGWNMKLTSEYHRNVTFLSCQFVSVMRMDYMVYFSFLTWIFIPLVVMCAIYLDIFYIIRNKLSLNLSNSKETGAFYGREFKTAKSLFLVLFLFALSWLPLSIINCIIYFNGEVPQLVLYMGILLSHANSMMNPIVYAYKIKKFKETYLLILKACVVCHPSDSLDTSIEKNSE

Usually inhibition stands for the share of the control response that was lost under treatment. For orientation: Ki means the equilibrium dissociation constant of an inhibitor or competing ligand from its target. A low value points to tighter binding. On to `O=C(Nc1nc(-c2ccccc2)cn2cc(-c3ccccc3)nc12)c1ccc(F)cc1`, for which the inhibition in [1] stood at 2%; in assay [3] it was 1%; at Adenosine receptor A2a [4], 1%. The same molecule displayed a Ki at Adenosine receptor A3 [2] of 38 nM.
In the case of `Nc1nc(-c2ccccc2)cn2cc(-c3ccco3)nc12`, the Ki was found to be 143 nM at Adenosine receptor A1 and 520 nM on Adenosine receptor A2a [5]. In addition, the values for the inhibition (in [1]; on Adenosine receptor A3 [6]) were 10% and 21%, respectively.
Regarding `Nc1nc(Br)cn2cc(-c3ccccc3)nc12`, the Ki at Adenosine receptor A1 came to 420 nM. Further, the inhibition in assay [1] was found to be 40%; at Adenosine receptor A3 [6] it was 14%; at Adenosine receptor A2a [4], 18%.
A word on the IC50: it is the concentration that gives 50% inhibition. With `O=C(Nc1nc(-c2ccccc2)cn2cc(-c3ccccc3)nc12)c1ccccc1`, the inhibition in assay [7] stood at 2%; in assay [1] it was 1%; in assay [3], 1%; on Adenosine receptor A2a [4] it was 1%. For the same molecule, the IC50 on Adenosine receptor A3 [8] is 235 nM. This molecule showed a Ki at Adenosine receptor A3 [2] of 82 nM.
`O=C(Nc1nc(-c2ccccc2)cn2cc(-c3ccccc3)nc12)c1ccc(Cl)cc1`: the inhibition (in assay [1]; in assay [3]; on Adenosine receptor A2a [4]) was 1% in each case. In addition, the Ki at Adenosine receptor A3 [2] was determined as 156 nM.
As to `Nc1nc(-c2ccco2)cn2cc(-c3ccco3)nc12`, the results for the Ki at Adenosine receptor A1 and on Adenosine receptor A2a [5] were 316 nM and 854 nM, respectively. Moreover, the results for the inhibition (in [1]; at Adenosine receptor A3 [6]) were 30% and 38%, respectively.
In the case of `COc1ccc(-c2cn3cc(-c4ccccc4)nc(N)c3n2)cc1`, the affinity at Adenosine receptor A1, expressed as Ki, was 524 nM. The inhibition turned out to be 1% in assay [1], 27% at Adenosine receptor A3 [6] and 1% at Adenosine receptor A2a [4].
Regarding `Cc1ccc(C(=O)Nc2nc(-c3ccccc3)cn3cc(-c4ccccc4)nc23)cc1`, the inhibition was 3% in assay [1], 1% in assay [3] and 1% on Adenosine receptor A2a [4]. Also, at Adenosine receptor A3 [2], the affinity corresponds to a Ki of 223 nM.
Take `COc1ccc(C(=O)Nc2nccn3cc(-c4ccccc4)nc23)cc1`: the inhibition in assay [1] was 1%; in [3] it was 1%; at Adenosine receptor A2a [4], 3%. Besides, the Ki on Adenosine receptor A3 [2] amounted to 162 nM.
On to `O=C(Nc1nc(-c2ccccc2)cn2cc(-c3ccccc3)nc12)c1cccs1`, for which the figures for the inhibition (in assay [1]; in [3]; at Adenosine receptor A2a [4]) were 4%, 5% and 1%, respectively. Further, at Adenosine receptor A3 [2], the Ki was 185 nM.
In the case of `O=C(Cc1ccccc1)Nc1nccn2cc(-c3ccccc3)nc12`, the inhibition stood at 15% in assay [1], 46% in assay [3] and 37% on Adenosine receptor A2a [4]. On Adenosine receptor A3 [2], this molecule displayed an inhibition constant Ki of 524 nM.
On the same counts, the results for `O=C(Nc1nccn2cc(-c3ccccc3)nc12)C(c1ccccc1)c1ccccc1` are 25%, 32%, 1% and 245 nM.
For `O=C(c1ccccc1)N(C(=O)c1ccccc1)c1nccn2cc(-c3ccccc3)nc12`, the inhibition amounted to 1% in assay [7], 3% in assay [1], 4% in [3] and 5% on Adenosine receptor A2a [4]. Besides, the IC50 on Adenosine receptor A3 [8] was determined as 187 nM. The molecule further gave a Ki at Adenosine receptor A3 [2] of 64 nM.
For `Nc1nc(-c2ccccc2)cn2cc(-c3ccccc3)nc12`, the inhibitory constant (Ki) was found to be 180 nM at Adenosine receptor A1 and 310 nM on Adenosine receptor A2a [5]. For the same molecule, the inhibition in [1] came to 36%; at Adenosine receptor A3 [6], 23%.
`O=C(Nc1nc(-c2ccccc2)cn2cc(-c3ccccc3)nc12)c1ccco1`: the inhibition in assay [1] came out at 2%; in assay [3], 10%; on Adenosine receptor A2a [4], 1%. The Ki on Adenosine receptor A3 [2] is 67 nM.
On the same counts, the results for `COc1ccc(-c2cn3cc(-c4ccccc4)nc(NC(=O)c4ccccc4)c3n2)cc1` are 1%, 3%, 1% and 312 nM.
In the case of `O=C(Nc1nccn2cc(-c3ccccc3)nc12)c1ccccc1`, the inhibition was 2% in [7], 2% in [1], 18% in assay [3] and 1% at Adenosine receptor A2a [4]. Moreover, on Adenosine receptor A3 [8], the IC50 is 163 nM. For the same molecule, the Ki at Adenosine receptor A3 [2] is 52 nM.
Regarding `COc1ccc(-c2cn3ccnc(NC(=O)c4ccccc4)c3n2)cc1`, the inhibition (in assay [1]; in [3]; on Adenosine receptor A2a [4]) was 1% each time. The molecule further registered a Ki on Adenosine receptor A3 [2] of 121 nM.
With `COc1ccc(C(=O)Nc2nc(-c3ccccc3)cn3cc(-c4ccccc4)nc23)cc1`, the inhibition stood at 1% in [7], 1% in [1], 6% in assay [3] and 8% on Adenosine receptor A2a [4]. Also, the IC50 on Adenosine receptor A3 [8] was found to be 73 nM. The same molecule had a Ki on Adenosine receptor A3 [2] of 25 nM.
Turning to `Nc1nc(Br)cn2cc(-c3ccco3)nc12`, the results for the inhibitory constant (Ki) at Adenosine receptor A1 and on Adenosine receptor A2a [5] were 210 nM and 265 nM, respectively. For the same molecule, the inhibition in assay [1] came to 29%; at Adenosine receptor A3 [6], 28%.
